# Bioassay records deposited in PubChem BioAssay by several laboratories.
# PMI act = increases human mannose-6-phosphate isomerase activity; activation factor at 20 µM; AID 1214; P34949; 190,000 compounds, 0.005% hits; purified human PMI, coupled resazurin fluorescence, 20 min; active compounds read high; 1 = vehicle control, 0 substrate-free wells;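 active = activation factor of 2 or more at 20 µM, relative to plate controls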
# PMI act satM6P = activators of human phosphomannose isomerase at near-saturating mannose 6-phosphate; P34949; coupled PMI enzyme assay, resazurin fluorescence, 20 min; active compounds read high; 1 = untreated enzyme, 0 = substrate-free blank; activation factor at 20 µM; 190,000 compounds, 0.34% hits;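 active = activation factor of 2 or more at 20 µM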
#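 Test system: human phosphomannose isomerase with PGI, G6PDH, diaphorase coupling enzymes / Doses: 20 µM compound, 1% DMSO / Times: enzyme reaction with compound 20 min at room temperature / Measured by: Diaphorase-driven resazurin-to-resorufin fluorescence, excitation 544, emission 590 nm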
# WT yeast gro inh = growth inhibition of WT yeast, mitochondrial fusion screen; mitochondrial fusion phenotypic screen, WT strain; inhibition, % at 10 µM; 190,000 compounds, 2.1% hits; AID 1362; in the data active = inhibition above about 58%; tested in S. cerevisiae
# Calpain2 inh = blocks pig calpain II enzyme activity | 220,000 compounds, 0.37% hits | purified calpain II, fluorogenic peptide substrate, 30 min | inhibition, % at 16 µM | AID 1236;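 active = inhibition above about 50%, limit read from the data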
# Lmaj promast = Leishmania major promastigote growth inhibition; Leishmania major promastigotes, resazurin fluorescence viability; inhibition, % at 10 µM; 200,000 compounds, 9% hits; in the data active = inhibition above about 50%;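 note: promastigotes grown with compound for 44 hours at 28 °C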
# Rad51 HR inh = Rad51 (human) homologous recombination inhibition. Q06609. AID 1385. hRad51 DNA strand exchange, fluorescence dequenching. 200,000 compounds, 0.085% hits. inhibition, % at 10 µM;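 active = inhibition above 40% at the single screening dose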;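 note: 0% = DMSO control wells and 100% = blanks with heterologous ssDNA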
# Target sequence (Q06609 whole entry, looked up): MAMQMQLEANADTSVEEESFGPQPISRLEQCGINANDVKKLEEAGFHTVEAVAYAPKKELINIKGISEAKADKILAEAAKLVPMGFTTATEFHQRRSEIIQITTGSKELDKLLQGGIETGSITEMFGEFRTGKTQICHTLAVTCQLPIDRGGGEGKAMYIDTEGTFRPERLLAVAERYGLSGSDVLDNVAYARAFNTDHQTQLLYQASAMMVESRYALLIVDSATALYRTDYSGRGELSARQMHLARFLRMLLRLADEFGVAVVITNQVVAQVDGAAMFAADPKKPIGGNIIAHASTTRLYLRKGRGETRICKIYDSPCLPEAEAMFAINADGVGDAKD
#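 Read-out basis: percent inhibition relative to plate controls and blanks / Assay system: human Rad51 nucleoprotein filaments preassembled on unlabelled ssDNA / Timing: filaments 15 min 37 °C, then compound 30 min / Control set: per-plate controls and blanks / Technique: fluorescence dequenching at 485/520 nm / Compound: 10 µM final, single point / Also added: Fluorescein- and BHQ1-tagged 47-mer duplex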
# The depositor's hits bear a star; . = no result given. Most compounds without a hit are left out; they make up all but 9.8% or so of the library.
SMILES,PMI act,PMI act satM6P,WT yeast gro inh,Calpain2 inh,Lmaj promast,Rad51 HR inh
CC(CCc1ccccc1)NC(=O)CN1CCN(Cc2ccccc2)C1=O (stereo not drawn),1,0.9,-16,2,-4,-4
Nc1nc(COc2ccccc2C=O)nc(Nc2ccccc2)n1,.,.,.,-2,.,18
Cc1cc(C(=O)COC(=O)Cc2n[nH]c(=O)c3ccccc23)c(C)n1-c1ccc2c(c1)OCCO2,0.9,0.8,35,-87,10,-9
CCN(CC)c1ccc(NC(=O)c2cc(Cl)ccc2OC)cc1,0.8,0.9,41,-27,99*,-1
Nc1ccc2c(c1)COC2=O,1.1,1,8,41,-6,-4
Cc1ccc(-c2noc(CN(C(=O)CCCCCN3C(=O)c4ccccc4C3=O)C(C)C)n2)cc1,0.8,0.9,-10,55*,8,4
Cc1c(NC(=O)c2cccs2)cccc1C(=O)O,0.9,0.9,7,17,81*,-1
Nc1nonc1C(=O)NCCNCc1c(OCc2ccccc2F)ccc2ccccc12,0.9,0.9,19,22,8,2
O=C(CCCn1c(=O)[nH]c2ccccc2c1=O)N1CCN(c2ccccn2)CC1,1,1,1,9,-3,.
CCOC(=O)/C(=C\C=C1/Sc2cc(OCC)c(OCC)cc2N1CC)C(C)=O,0.9,0.7,5,-34,34,.
O=c1cc2oc3cc(O)c(O)cc3c(-c3ccccc3O)c-2cc1O,.,.,.,10,.,-408
COc1ccc(C(C(=O)Nc2ccc(F)cc2)N(C(=O)Cn2nnc3ccccc32)C2CC2)cc1 (stereo not drawn),0.7,0.8,68*,-12,-6,.
CC(C)Oc1ccccc1C1CC(=O)Nc2cc3c(cc21)OCCO3 (stereo not drawn),0.9,1,18,-37,18,-2
O=C(NC(Cc1ccccc1)C(=O)O)/C(=C/c1ccco1)NC(=O)c1cccc(Br)c1 (stereo not drawn),1.1,0.9,-5,-37,15,-7
O=C(CCc1ccc(S(=O)(=O)NCCc2ccccc2)cc1)N1CCN(Cc2ccc3c(c2)OCO3)CC1,0.9,0.9,-6,-4,78*,1
Cc1ccc(-n2c(C)cc(C(=O)CN3CCOCC3)c2C)cc1C,1,1,-11,16,57*,3
COc1cc(C(=O)O)c2ccccc2n1,1,1,-8,6,-7,-6
CCCCNC(=O)c1ccc(N2CCC3(CC2)OCCO3)c([N+](=O)[O-])c1,0.9,1,-4,-6,59*,1
O=C(NCc1ccccc1)c1ccccc1C(=O)c1ncc[nH]1,1,1,-10,-28,-4,.
Cc1ccc(C(=O)Nn2cnnc2)cc1S(=O)(=O)N1CCOCC1,.,.,.,-16,.,.
O=C(Nc1ccncc1)c1ccccc1-c1ccccc1,0.9,0.9,-4,8,9,-6
CCc1ccc2[nH]c(=O)c(CN(Cc3ccccc3)C(=O)Nc3ccccc3OC)cc2c1,0.9,0.9,54,-29,64*,.
Cc1nc2ccccc2c(=O)n1NC(=O)/C=C/c1ccccc1Cl,0.9,1,-7,-6,69*,-2
COCCN(C(=S)Nc1cccc(C)c1)C(C)c1cccs1 (stereo not drawn),0.9,1,59*,12,2,-2
Cc1cc(NC(=O)CSc2nncc(=O)n2N)no1,1.1,1.1,-1,29,-7,.
COCCn1nnnc1C(c1ccccc1OC)N1CCc2ccccc2C1 (stereo not drawn),.,.,.,.,85*,6
O=C(N/N=C/c1cccc([N+](=O)[O-])c1)c1ccc(COc2ccccc2-c2ccccc2)cc1,0.9,1,19,-35,4,11
O=C(NN1C(=O)c2ccccc2NC1c1ccccn1)c1ccc(Br)cc1 (stereo not drawn),1,1,27,-47,-5,8
C=CCC(CC(O)COCCC)C(=O)NNC(=S)Nc1ccccc1 (stereo not drawn),.,.,.,-6,.,13
